Assay results: ChEMBL document CHEMBL1121825, “A potent, new, sedative--hypnotic agent: 5,7-dihydro-5,5,7,7-tetramethyl-3-(3-nitrophenyl)furo[3,4-e]-as-triazine 4-oxide” (J Med Chem, 1981)

Columns and labels:
Mus musculus [1] = experiment: Ability to reinduce anesthesia in mice as a measure of in vivo sedative-hypnotic activity; assay type: functional
Procedure, shortened: (§1)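 Male Royal Hart mice (20–25 g) were anesthetized with hexobarbital 70.0 mg/kg iv. While they were regaining the righting reflex, compound was given ip. Reinduction was scored as loss of righting reflex for 10 min. ED50 (mg/kg) is the dose reinducing anesthesia in 50% of mice, estimated by probit analysis (Miller–Tainter).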

Mus musculus [2] = experiment: Tested for ability to reinduce anesthesia in mice when administered intraperitoneally as a measure of in vivo sedative-hypnotic activity; D represents Toxic; assay type: functional, organism-based; procedure, shortened: as §1

SMILES | ED50 (Mus musculus [1]) | ED50 (Mus musculus [2])
CC1(C)OC(C)(C)c2c1nnc(-c1ccc(F)cc1)[n+]2[O-] | 500 mg/kg | 
CC1(C)CSCC(C)(C)c2nc(-c3ccccc3)nnc21 | 31.3 mg/kg | 
CC1(C)OC(C)(C)c2nc(-c3cnccn3)nnc21 | 100 mg/kg | 
CC1(C)OC(C)(C)c2nc(-c3cccc[n+]3[O-])nnc21 | 138 mg/kg | 
Cc1cccc(-c2nnc3c([n+]2[O-])C(C)(C)OC3(C)C)c1 | 150 mg/kg | 
CC1(C)OC(C)(C)c2nc(-c3ccccc3)nnc21 | 167 mg/kg | 
CC1(C)Cc2nnc(-c3cccc([N+](=O)[O-])c3)[n+]([O-])c2C(C)(C)O1 | 500 mg/kg | 
CC1(C)OC(C)(C)c2nnc(-c3ccccc3)cc21.Cl | 112 mg/kg | 
CC1(C)OC(C)(c2ccccc2)c2nnc(-c3cccc([N+](=O)[O-])c3)nc21 (centres undefined) | 800 mg/kg | 
CC1(C)OC(C)(C)c2nc(-c3cccnc3)nnc21 | 28.1 mg/kg | 
CC1(C)C=CC(C)(C)c2nc(-c3cccc(S(N)(=O)=O)c3)nnc21 | 1000 mg/kg | 
CC1(C)OC(C)(C)c2nc(-c3ccc4ccccc4n3)nnc21 | 168 mg/kg | 
CCCc1nnc(-c2ccccn2)nc1C |  | Toxic
Cc1nnc(-c2ccccn2)nc1C |  | Toxic
CC1(C)OC(C)(C)C(N=N)=C1O | 133 mg/kg | 
CC1(C)OC(C)(C)c2nc(-c3cccc([N+](=O)[O-])c3)nnc21 | 68.8 mg/kg | 
CC1(C)OC2(CCCCC2)c2c1nnc(-c1ccccc1)[n+]2[O-] | 183 mg/kg | 
CC1(C)OC(C)(C)c2c1nnc(-c1cccc(C(F)(F)F)c1)[n+]2[O-] | 66.7 mg/kg | 
Cc1ccc(-c2nnc3c([n+]2[O-])C(C)(C)OC3(C)C)cc1C | 133 mg/kg | 
